# Compounds with a hit are over-represented: about 2.9% of the library has one in this group of screens.
# S100A4 MyoIIA = inhibitors of S100A4-myosin IIA peptide binding, primary screen, biochemical, fluorescence polarization, TAMRA-MyoIIA peptide. inhibition, % at 10.7 µM. hit rate 0.14% among 360,000. AID 652163, 2013;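 active means mean inhibition of at least 70% across replicates, with every replicate also reaching that level; inconclusive means mean inhibition reaches 70% but some replicates fall short; inactive means mean inhibition below 70%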
# Target sequence (P26447 whole entry, looked up): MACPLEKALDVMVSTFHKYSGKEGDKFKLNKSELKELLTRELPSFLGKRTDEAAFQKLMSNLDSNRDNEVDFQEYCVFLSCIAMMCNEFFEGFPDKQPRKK
#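 System – human S100A4 monomer protein, biochemical binding assay · Buffer or medium – Calcium-containing HEPES buffer, pH 7.2 · Timing – 5 min between mix addition and reading · Also added – TAMRA-labelled myosin IIA heavy-chain peptide probe, 5 nM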
# Statin myotox sup = suppressors of statin myotoxicity in C2C12 myotubes, primary screen, cell-based, single point, plate reader. C2C12 myotubes + simvastatin, ATP luminescence, 48 h; scaled: DMSO 0, geranylgeraniol control 100. AID 602340, 2012. hit rate 0.78% among 330,000. rescue of ATP level, % at 7.49 µM;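 active means mean ATP rescue above about 67%, or every replicate alone reaching that limit, limit read from the data, passing the limit was not always enough; inconclusive means no clear call, values can overlap the other calls; inactive means mean under the limit and some replicate under it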;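 further: myotubes were challenged with 10 µM simvastatin during compound exposure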
# DENV2 CPE rescue = inhibitors of DENV2 cytopathic effect, primary screen, cell-based, plate reader, single concentration. hit rate 1.7% among 350,000. DENV2-infected cells, cytopathic effect rescue. CPE inhibition, % at 9.99 µM. AID 651640, 2012; in the data active means CPE inhibition above about 20%, passing the limit was not always enough; inconclusive means no clear call, values can overlap the other calls; tested in BHK-21 cells
# PGC1a acetyl inh = inhibitors of PGC1a acetylation signal, primary screen, cell-based, U2OS, AlphaScreen, inhibitor mode | hit rate 0.17% among 350,000 | inhibition, % at 15.6 µM | AID 651687, 2012 | AlphaScreen anti-acetyl-lysine; with virally co-expressed GCN5 acetyltransferase;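 active means every replicate shows inhibition of at least 40%; inconclusive means mean inhibition at least 40% but some replicate below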
# SIRT5 block = SIRT5 desuccinylase inhibitors, primary screen, biochemical, fluorescence imaging, single point, set 5; AID 652115, 2013; NAD-dependent protein deacylase sirtuin-5, mitochondrial (Homo sapiens), Q9NXA8; Purified SirT5, succinyl-peptide AMC, trypsin-coupled fluorescence; inhibition, % at 15 µM; hit rate 1.1% among 330,000; in the data active means inhibition above about 15%; inconclusive means no clear call, values can overlap the other calls
# Target sequence (Q9NXA8 whole entry, looked up): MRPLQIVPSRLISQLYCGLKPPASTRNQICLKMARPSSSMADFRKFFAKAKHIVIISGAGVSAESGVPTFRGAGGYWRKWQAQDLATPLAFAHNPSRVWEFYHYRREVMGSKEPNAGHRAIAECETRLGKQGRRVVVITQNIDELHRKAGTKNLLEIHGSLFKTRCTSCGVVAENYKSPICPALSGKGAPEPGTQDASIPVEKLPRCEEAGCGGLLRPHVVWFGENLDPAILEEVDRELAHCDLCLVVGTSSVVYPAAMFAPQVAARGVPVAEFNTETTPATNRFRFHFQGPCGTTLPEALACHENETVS
# A number is an active result; . = inactive; ? = inconclusive; / = no result given.
SMILES,S100A4 MyoIIA,Statin myotox sup,DENV2 CPE rescue,PGC1a acetyl inh,SIRT5 block
CC(C)(C)c1ccc(C(=O)Nc2ccc3c(c2)C(=O)NC3=O)cc1,.,.,58,.,.
N#Cc1ccc(-c2ccc3c(c2)[C@H]2[C@H](CCN2C(=O)C2CCC2)[C@H](CO)N3)cc1,.,/,35,.,.
COc1ccccc1CNc1nc2cc(-c3ccc(OC)c(OC)c3)sc2c(=O)n1C,.,.,.,.,20
Cc1ccc(S(=O)(=O)N2CCCCC2)cc1NC(=O)c1cc(=O)[nH]c2ccccc12,.,.,77,.,.
O=C(C1=NN[C@@H]2C(=O)N(c3cccc(F)c3)C(=O)[C@H]12)c1ccc2ccccc2n1,.,/,.,.,16
CNC[C@H]1OCCCC[C@@H](C)Oc2ccc(NC(=O)CCC(F)(F)F)cc2C(=O)N([C@@H](C)CO)C[C@H]1C,.,.,.,.,.
CO[C@@H]1CN(C)C(=O)c2ccc(NC(=O)CC(F)(F)F)cc2OC[C@H](C)N(C(=O)c2ccccc2F)C[C@H]1C,.,/,.,.,.
CCc1csc(N2[C@H](C#N)[C@H](c3ccccc3-c3ccc(F)cc3)[C@H]2CO)n1,.,/,.,.,.
C[C@H]1CN([C@@H](C)CO)C(=O)c2cccc(NS(=O)(=O)c3ccc(Cl)cc3)c2O[C@@H]1CN(C)S(=O)(=O)c1ccccc1,.,.,.,.,.
COCCOc1cc(-n2ccnc2SC)c(Cl)cc1Cl,/,92,/,.,/
CN1C(=O)c2cc(NC(=O)C3CC3)ccc2OC[C@H]2O[C@H](CC(=O)NCCc3ccncc3)CC[C@H]21,.,.,.,.,.
CCOC(=O)c1cc(-c2cc(OC)c(OC)c(OC)c2)nc2c1c(=O)[nH]c(=O)n2Cc1ccccc1,.,/,.,.,20
COc1ccc(CC(=O)Nc2ccc(/C(C)=N/NC(=O)c3ccc(OC)cc3OC)cc2)cc1,.,.,.,/,.
O=C(N/N=C/c1ccc(OC(=O)c2ccccc2)cc1)c1ccc(CN2CCOCC2)cc1,/,.,/,.,/
O=C(Cc1ccccc1)N1CC2(C1)[C@@H](c1ccccc1)[C@@H](CO)N2S(=O)(=O)Cc1ccccc1,.,/,35.3,.,.
O=C(CCCc1ccccc1)Nc1cccc([N+](=O)[O-])c1,.,.,40,.,.
COc1cccc(C(=O)N2C(C(C)C)COc3cc(Br)ccc3S2(=O)=O)c1 (centres undefined),.,.,.,.,.
O=C(Nc1ccccc1F)N[C@H]1CC[C@@H](CCNC(=O)C2CC2)O[C@H]1CO,.,.,.,.,.
CN(c1ccccc1C(=O)Nc1cccc(Cl)c1Cl)S(C)(=O)=O,.,.,/,.,.
COC(=O)NC(=S)Nc1ccc(Oc2ccc(Cl)cc2Cl)c(Cl)c1,/,126,/,.,/
c1ccc(C2=NOC(c3nnc(-c4ccccc4)o3)C2)cc1 (centres undefined),.,.,.,/,/
CCCS(=O)(=O)c1c(S(=O)(=O)CCC)c2c(N)cccn2c1C(=O)c1ccc(OC)cc1,.,/,.,.,16
Cc1cc2ncn(/N=C/c3ccc(-c4ccccc4)o3)c2cc1C,.,146,/,.,.
C[C@H](CO)N1C[C@H](C)[C@@H](CN(C)S(=O)(=O)c2ccc(F)cc2)Oc2ccc(NC(=O)Cn3cnnn3)cc2CC1=O,.,.,?,.,.
Nc1nc(-c2ccco2)nn1C(=O)CCc1ccccc1,/,113,/,.,/
SMILES,S100A4 MyoIIA,Statin myotox sup,DENV2 CPE rescue,PGC1a acetyl inh,SIRT5 block
Cc1cc(C(=O)Nc2ccc3c(c2)C(=O)N(C)[C@H]2CC[C@H](CC(=O)N[C@@H](C)c4ccccc4)O[C@H]2CO3)no1,.,.,.,.,.
CCc1ccc(/C=C2\C(=N)N3N=C(CC(=O)N4CCCCC4)SC3=NC2=O)cc1,.,.,.,.,.
C[C@@H]1CN([C@H](C)CO)C(=O)CCCn2nncc2CO[C@@H]1CN(C)C(=O)CCCN(C)C,.,.,.,.,.
CCNC(=O)C[C@@H]1CC[C@H]2[C@@H](COc3ccc(NC(=O)Nc4ccccc4OC)cc3C(=O)N2C)O1,.,.,.,.,.
CS(=O)(=O)Nc1ccc(C(=O)N2CCN(c3ccccc3)CC2)cc1,.,115,.,.,.
Cc1ccc(N2C(=O)c3ccccc3C2(O)c2ccccc2)cc1 (centres undefined),.,.,.,.,/
COc1ccccc1NC(=O)N[C@H]1CC[C@@H](CCNS(=O)(=O)c2ccc(Cl)cc2)O[C@H]1CO,.,.,20,.,.
CO[C@H]1CN(C)C(=O)c2cc(NC(=O)CC(F)(F)F)ccc2OC[C@H](C)N(C(C)=O)C[C@@H]1C,.,/,.,.,16
C[C@H]1CN([C@@H](C)CO)C(=O)c2cc(NC(=O)NC3CCCCC3)ccc2O[C@H]1CN(C)Cc1ccncc1,.,.,25,.,.
CCOC(=O)C[C@H]1c2ccccc2S(=O)(=O)N1c1ccccc1,.,.,37,.,/
COc1ccc(NC(=O)Nc2ccc3c(c2)C(=O)N([C@H](C)CO)C[C@H](C)[C@H](CN(C)C(=O)Nc2ccc(OC)cc2)OCCCC[C@@H](C)O3)cc1,.,/,.,.,.
CCCC#Cc1ccc([C@H]2[C@@H](C#N)N(C(=O)C3CCCC3)[C@H]2CO)cc1,.,.,.,.,.
N#C[C@@H]1[C@H](c2ccc(-c3cccc(F)c3)cc2)[C@@H](CO)N1c1nc(-c2ccccc2)cs1,/,/,.,/,.
CCCNC(=O)N(C)C[C@H]1Oc2cc(C3=CCCC3)ccc2S(=O)(=O)N([C@H](C)CO)C[C@H]1C,.,.,29.7,.,.
COc1cccc(S(=O)(=O)N[C@H]2CC[C@H](CCn3cc(-c4ccccc4)nn3)O[C@@H]2CO)c1,.,.,.,.,.
CO[C@@H]1CN(C)C(=O)c2ccc(NC(=O)c3cccc(F)c3)cc2OC[C@H](C)NC[C@H]1C,.,.,.,.,.
COc1ccc2c3c([nH]c2c1)[C@@H](CO)N(C)CC31CCN(C(=O)CN(C)C)CC1,.,/,.,.,.
C[C@]12c3[nH]c4ccc(Cl)cc4c3CCN1C(=O)[C@@H](CC(=O)NCc1cccc(C(F)(F)F)c1)C[C@@H]2C(=O)N1CCOCC1,.,.,.,.,40

# Screens as filed in PubChem BioAssay.
